Experimental data of several laboratories.
Protocols differ between the studies behind these lines.
CDK7: Cyclin-dependent kinase 7 (CDK7, Homo sapiens, UniProt P50613)

SMILES | target | assay | setting | measurement | result
COc1ccc2oc(-c3ccc4nc(N)oc4c3)c/c(=N\c3ccccc3NC(=O)CCN)c2c1 | CDK7 | binding | 1 µM | remaining binding | 97%
C[C@]1(O)CCCN(c2nc(Nc3ccc(S(=O)(=O)N[C@H]4CC[C@H](CN5CCN(c6ccc(C7CCC(=O)NC7=O)cc6F)CC5)CC4)cc3Cl)ncc2C(F)(F)F)C1 (some centres unmarked) | CDK7 | binding, competition with immobilised ligand | 1 µM | remaining binding | 100%
Cc1ccc(NC(=O)c2ccnc(C(F)(F)F)c2)cc1-c1cc(OCCO)nc(N2CCOCC2)c1 | CDK7 | binding, competition with immobilised ligand | 1 µM | remaining binding | 98%
CCCCC(=O)Nc1ccc(-c2ccc3ncn(CCC)c(=O)c3c2)cn1 | CDK7 | binding, competition with immobilised ligand | 0.5 µM | remaining binding | 83%
C1=C/COCc2cc(ccc2OCCN2CCCC2)Nc2nccc(n2)-c2cccc(c2)COC/1 | CDK7 | binding | 0.1 µM | remaining binding | 21%
CNS(=O)(=O)c1ccc(Nc2ncc(C(F)(F)F)c(N3CCC[C@](C)(O)C3)n2)c(C)c1 | CDK7 | binding, competition with immobilised ligand | 1 µM | remaining binding | 83%
CC(C)S(=O)(=O)c1ccc2nccc(Nc3ccc4sc(C5CCCC5)nc4c3)c2c1 | Cyclin-dependent kinase 7, with cyclin H (CDK7, Homo sapiens, UniProt P50613) | enzyme activity, inhibitor | 1 µM | activity vs control | 106%
C=CC(=O)N1CCC[C@@H](n2nc(-c3ccc(Oc4ccccc4)cc3)c3c(N)ncnc32)C1 | CDK7 | enzyme activity, inhibitor | 1 µM | inhibition | 28%
N#Cc1ccc(NC(=O)Nc2ccccc2)cc1 | CDK7 | cell-free assay, competition with immobilised ligand | 25 µM | remaining binding | 94%
C=CC(=O)N1CCC([C@@H]2CCNc3c(C(N)=O)c(-c4ccc(Oc5ccccc5)cc4)nn32)CC1 | CDK7 | enzyme activity, inhibitor | 1 µM | inhibition | 21%
CN1CCN(C(=O)c2ccc(NC(=O)Nc3ccc(N(C)c4ccnc(Nc5ccc(CS(C)(=O)=O)cc5)n4)cc3)cc2)CC1 | CDK7 | binding, competition with immobilised ligand | 1 µM | remaining binding | 61%
